The source of these data is ChEMBL document CHEMBL1933043.

Series [1] is described as follows: Therapeutic index, ratio of TD50 for MDCK cells to ED50 for influenza A virus (A/swine/OH/511445/2007(H1N1)) Oh7. Type of series: cell-based. Particulars: dog, read-out: Ratio TD50/ED50. The method, boiled down:
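MDCK cells infected with swine influenza A/swine/OH/511445/2007 (H1N1, Oh7) and incubated with compound at 0.1–150 μM plus trypsin (10 μg/mL) for up to 4 days. Cytopathic effect was scored, and replication was confirmed by immunofluorescence and Western blot against viral nucleoprotein or whole virus. ED50 is the dose giving 50% virus reduction, and TD50 the dose giving 50% cell death. TI is TD50/ED50.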

A short description of series [2]: Cytotoxicity against MDCK cells after 4 days. The series is classed as cell-based, Canis lupus familiaris. Particulars: dog, read-out: TD50. The method, boiled down:
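MDCK cells exposed to compounds at 0.1–150 μM with trypsin (10 μg/mL) for up to 4 days. Cells were inspected microscopically. TD50 was taken as the dose causing 50% cell death.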

A further series deals with Influenza A virus. Description: Antiviral activity against influenza A virus (A/swine/OH/511445/2007(H1N1)) Oh7 infected in MDCK cells assessed as inhibition of viral replication after 4 days by quantitative RT-PCR. Type of series: functional. Particulars: (A/swine/OH/511445/2007(H1N1)) Oh7, MDCK, 96 h, read-out: ED50 (the source's name).

Take `O=C(Oc1c(-c2ccc(O)c(O)c2)oc2cc(O)cc(O)c2c1=O)c1cc(O)c(O)c(O)c1`: the selectivity ratio in series [1] amounted to 9.9. Moreover, the CC50 at 96 h in series [2] stood at 90.2 µM. Moreover, in the series with Influenza A virus, the EC50 was determined as 9.1 µM.
For `O=C(Oc1c(-c2ccc(O)c(O)c2)oc2cc(O)cc(O)c2c1=O)c1cc(O)ccc1O`, in that order: 2.3, 45.2 µM and 19.4 µM.
On the same counts, the results for `Nc1cc(C(=O)Oc2c(-c3ccc(O)c(O)c3)oc3cc(O)cc(O)c3c2=O)ccc1O` are 2.7, 60.1 µM and 22.6 µM.
On the same counts, the results for `Nc1ccc(C(=O)Oc2c(-c3ccc(O)c(O)c3)oc3cc(O)cc(O)c3c2=O)cc1O` are 2.3, 54.8 µM and 24.1 µM.
For `O=C(Oc1cc(-c2oc3cc(O)cc(O)c3c(=O)c2O)ccc1O)c1cc(O)c(O)c(O)c1`, in the series with Influenza A virus, the EC50 was above 50 µM.
As for `NCCCOc1cc(-c2oc3cc(O)cc(O)c3c(=O)c2O)ccc1O`, in the series with Influenza A virus, the EC50 is above 50 µM.
For `CCCOc1cc(O)cc2oc(-c3ccc(O)c(O)c3)c(O)c(=O)c12`, the EC50 with Influenza A virus was above 50 µM.
For `O=c1c(OCc2ccccc2)c(-c2ccc(OCc3ccccc3)c(OCc3ccccc3)c2)oc2cc(OCc3ccccc3)cc(O)c12`, in the series on Influenza A virus, the EC50 is above 50 µM.
Consider `O=C(O[C@@H]1Cc2c(O)cc(O)cc2O[C@@H]1c1cc(O)c(O)c(O)c1)c1cc(O)c(O)c(O)c1` [EPIGALOCATECHIN GALLATE], for which the selectivity ratio in series [1] amounted to 5.5. Moreover, in series [2], the CC50 at 96 h is 45.5 µM. In the series with Influenza A virus, the EC50 was found to be 8.3 µM.
In the case of `O=c1c(O[C@@H]2O[C@H](CO)[C@@H](O)[C@H](O)[C@H]2O)c(-c2ccc(O)c(O)c2)oc2cc(O)cc(O)c12` [ISOQUERCETIN], the selectivity ratio in series [1] stood at 37.6. Further, the CC50 at 96 h in series [2] came out at 45.1 µM. The EC50 with Influenza A virus is 1.2 µM.
For the compound `O=c1c(O)c(-c2ccc(O)c(O)c2)oc2cc(O)cc(O)c12` [QUERCETIN], the selectivity ratio in series [1] was 1.7. The CC50 at 96 h in series [2] amounted to 83.4 µM. Also, in the series with Influenza A virus, the EC50 was 48.2 µM.
